Measurements from different studies.
Compare with care: the assays were run in different laboratories.
Target: cAMP-dependent protein kinase catalytic subunit alpha (PRKACA, Homo sapiens, UniProt P17612)

With `COc1cnc(Nc2cccc(S(N)(=O)=O)c2)nc1N1CCN(c2ccccc2)C(=O)C1` the remaining binding was 100% (binding; competition with immobilised ligand; 1 µM).
`O=C(c1ccc(Nc2ncc(Cl)c(-c3ccc(Cl)s3)n2)cc1)N1CCC(N2CCCC2)CC1` gave a remaining binding of 97% (binding; competition with immobilised ligand; 1 µM).
`Cc1c(NC(=O)c2cc(C(N)=O)nc3cc(F)ccc23)c(C(F)(F)F)nn1Cc1ccc(C#N)cc1` has a remaining binding of 78% (cell-free assay; competition with immobilised ligand; 1 µM).
`Cc1cnc(Nc2ccc(C(=O)N3CCC(N4CCCC4)CC3)cc2)nc1-c1cc2ccccc2s1` has a remaining binding of 67% (binding; competition with immobilised ligand; 1 µM).
With `CC1CCCN1c1nccc(-c2cnn3ncccc23)n1` (stereo not drawn) the remaining binding was 100% (binding; 1 µM).
The remaining binding of `C[C@@H]1CN(c2ccc3ncc(-c4ccc5[nH]nc(C6CC6)c5c4)n3n2)C[C@H](C)O1` is reported as 100% (binding; competition with immobilised ligand; 0.5 µM).
With `CN(C)c1nccc(-c2cnc3ncccn23)n1` the remaining binding was 83% (binding; 1 µM).
For `O=C(c1ccc(Nc2ncc(Cl)c(-c3cc4ccccc4s3)n2)cc1)N1CCC(N2CCCC2)CC1`, the remaining binding was 90% (binding; competition with immobilised ligand; 1 µM).
`C[C@@H]1CCN(c2nccc(-c3cnn4ncccc34)n2)C1` has a remaining binding of 100% (binding; 1 µM).
For `CCN1CCN(Cc2ccc(C(=O)Nc3ccc(C)c(Oc4ccc5c(c4)CC(=O)N5)c3)cc2C(F)(F)F)CC1`, the remaining binding was 100% (binding; competition with immobilised ligand; 1 µM).
`COc1ncc2cc3ccccc3nc2c1C#N` gave a remaining binding of 100% (cell-free assay; competition with immobilised ligand; 5 µM).
For `Cc1c(C(=O)O)cc(-c2ccc(C3CCNCC3)cc2)c2ccc(-c3ccc(C(F)(F)F)cc3)cc12`, the remaining binding was 100% (cell-free assay; competition with immobilised ligand; 1 µM).
For `c1cnn2ncc(-c3ccnc(N4CCC45COC5)n3)c2c1`, the remaining binding was 100% (binding; 1 µM).
For `O=C(N1CCS(=O)(=O)CC1)N1C[C@H](c2ccc(OC(F)(F)F)cc2)C[C@H](c2nc(C3CC3)no2)C1`, the remaining binding was 100% (cell-free assay; competition with immobilised ligand; 1 µM).
For `CNC(=O)[C@@H]1CC[C@@H](n2c(-c3ccc4cnccc4c3)nc3ccc(C(=O)NCc4cccc(C(N)=O)c4)cc32)C1`, the remaining binding was 100% (binding; competition with immobilised ligand; 1 µM).
The remaining binding of `Nc1cnc(N2CCc3cc(S(=O)(=O)Nc4c(F)cc(Cl)cc4F)cc(N4CCCC4=O)c32)nc1` is reported as 100% (cell-free assay; competition with immobilised ligand; 1 µM).
The remaining binding of `Nc1ncc2c(n1)-c1c([nH]c3ccc(C#CC4CC4)cc13)CCCC2` is reported as 86% (binding; competition with immobilised ligand; 1 µM).
For `O=C(Nc1ccc(Oc2ccc(F)cc2)cc1)N1CCc2ncccc2[C@H]1c1ccc(F)cc1`, the remaining binding was 95% (cell-free assay; competition with immobilised ligand; 1 µM).
For `FC(F)(F)Oc1cccc(-c2cnc3ccc(-c4ccncc4)nn23)c1`, the remaining binding was 91% (cell-free assay; competition with immobilised ligand; 5 µM).
For `COCCOc1nc(-c2ccc(Cl)nc2)nc2c1CN(C(=O)c1ncn3ccccc13)CC2`, the remaining binding was 82% (cell-free assay; competition with immobilised ligand; 0.1 µM).
With `O=C(Nc1c[nH]nc1C(=O)NC1CCNCC1)c1cc(F)cc(F)c1` the remaining binding was 100% (binding; competition with immobilised ligand; 1 µM).
